In ChEMBL document CHEMBL3588757, “Structure-based design, synthesis and biological testing of piperazine-linked bis-epipodophyllotoxin etoposide analogs” (Bioorg Med Chem, 2015):

What was measured:
Type in all cases: functional
CCRF-CEM [1] = test: Cytotoxicity against human CCRF-CEM cells assessed as cell growth at 5 uM by SRB assay; details: read-out: Activity
HCT-116 [2] = test: Cytotoxicity against human HCT116 cells by SRB assay
Summary of the method: (§1)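 Measured in the NCI-60 human tumour cell line panel using five-dose testing. Growth was recorded at each dose for each cell line, and a GI50 was derived for each line.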

SK-MEL-5 [3] = test: Cytotoxicity against human SK-MEL-5 cells assessed as cell growth at 0.005 uM by SRB assay; details: read-out: Activity
UACC-257 = test: Cytotoxicity against human UACC257 cells assessed as cell growth at 0.005 uM by SRB assay; details: read-out: Activity
CCRF-CEM [4] = test: Cytotoxicity against human CCRF-CEM cells assessed as cell growth at 0.05 uM by SRB assay; details: read-out: Activity
K562 = test: Relative resistance, ratio of IC50 for etoposide-resistant human K/VP.5 cells to IC50 for human K562 cells
T47D = test: Cytotoxicity against human T47D cells assessed as cell growth at 0.005 uM by SRB assay; details: read-out: Activity
SK-MEL-5 [5] = test: Cytotoxicity against human SK-MEL-5 cells by SRB assay
Summary of the method: (§2)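 NCI-60 panel screen; 5-dose testing giving GI50 per cell line, plus a single 10 µM one-dose test. Method details not given beyond the NCI screen.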

CAKI-1 = test: Cytotoxicity against human Caki1 cells by SRB assay
MDA-MB-435 = test: Cytotoxicity against human MDA-MB-435 cells assessed as cell growth at 50 uM by SRB assay; details: read-out: Activity
NCI-H322M = test: Cytotoxicity against human NCI-H322M cells assessed as cell growth at 0.05 uM by SRB assay; details: read-out: Activity
[6] = Cytotoxicity against human Hs578T cells by SRB assay; details: Hs-578T; summary of the method: as §1
ACHN = test: Cytotoxicity against human ACHN cells assessed as cell growth at 0.5 uM by SRB assay; details: read-out: Activity
OVCAR-3 [7] = test: Cytotoxicity against human OVCAR3 cells assessed as cell growth at 50 uM by SRB assay; details: read-out: Activity
HOP-62 [8] = test: Cytotoxicity against human HOP62 cells assessed as cell growth at 0.005 uM by SRB assay; details: read-out: Activity; summary of the method: as §1
HOP-92 [9] = test: Cytotoxicity against human HOP92 cells assessed as cell growth at 5 uM by SRB assay; details: read-out: Activity; summary of the method: as §1
786-0 = test: Cytotoxicity against human 786-0 cells assessed as cell growth at 50 uM by SRB assay; details: read-out: Activity
BT-549 = test: Cytotoxicity against human BT549 cells by SRB assay
SF-268 = test: Cytotoxicity against human SF268 cells assessed as cell growth at 0.5 uM by SRB assay; details: read-out: Activity
UO-31 = test: Cytotoxicity against human UO31 cells assessed as cell growth at 50 uM by SRB assay; details: read-out: Activity
DU-145 = test: Cytotoxicity against human DU145 cells assessed as cell growth at 0.5 uM by SRB assay; details: read-out: Activity; summary of the method: as §1
MOLT-4 [10] = test: Cytotoxicity against human MOLT4 cells by SRB assay; summary of the method: as §2
MOLT-4 [11] = test: Cytotoxicity against human MOLT4 cells assessed as cell growth at 0.05 uM by SRB assay; details: read-out: Activity
NCI-H226 = test: Cytotoxicity against human NCI-H226 cells assessed as cell growth at 5 uM by SRB assay; details: read-out: Activity
RPMI-8226 = test: Cytotoxicity against human RPMI8226 cells assessed as cell growth at 0.05 uM by SRB assay; details: read-out: Activity
OVCAR-3 [12] = test: Cytotoxicity against human OVCAR3 cells by SRB assay; summary of the method: as §2
HCC 2998 = test: Cytotoxicity against human HCC2998 cells by SRB assay; summary of the method: as §1
NCI-H522 = test: Cytotoxicity against human NCI-H522 cells assessed as cell growth at 0.05 uM by SRB assay; details: read-out: Activity
U-251 = test: Cytotoxicity against human U251 cells assessed as cell growth at 50 uM by SRB assay; details: read-out: Activity
MOLT-4 [13] = test: Cytotoxicity against human MOLT4 cells assessed as cell growth at 0.5 uM by SRB assay; details: read-out: Activity
HCT-116 [14] = test: Cytotoxicity against human HCT116 cells assessed as cell growth at 0.005 uM by SRB assay; details: read-out: Activity; summary of the method: as §1
OVCAR-4 = test: Cytotoxicity against human OVCAR4 cells by SRB assay; summary of the method: as §2
HOP-62 [15] = test: Cytotoxicity against human HOP62 cells by SRB assay; summary of the method: as §1
HOP-92 [16] = test: Cytotoxicity against human HOP92 cells assessed as cell growth at 50 uM by SRB assay; details: read-out: Activity; summary of the method: as §1
[17] = Cytotoxicity against human NCI-ADR-RES cells assessed as cell growth at 0.05 uM by SRB assay; details: read-out: Activity
UACC-62 = test: Cytotoxicity against human UACC62 cells assessed as cell growth at 0.005 uM by SRB assay; details: read-out: Activity
SK-MEL-5 [18] = test: Cytotoxicity against human SK-MEL-5 cells assessed as cell growth at 0.5 uM by SRB assay; details: read-out: Activity
SF-295 = test: Cytotoxicity against human SF295 cells by SRB assay; summary of the method: as §2
[19] = read-out: LC50 (the source's name)
[20] = read-out: pLC50 (the source's name) (converted)

COc1cc([C@@H]2c3cc4c(cc3[C@@H](NC(=O)CN3CCN(CCCCCCN5CCN(CC(=O)N[C@@H]6c7cc8c(cc7[C@@H](c7cc(OC)c(O)c(OC)c7)[C@H]7C(=O)OC[C@@H]76)OCO8)CC5)CC3)[C@H]3COC(=O)[C@H]23)OCO4)cc(OC)c1O
growth at 5 µM (CCRF-CEM [1]): 7% | GI50 (HCT-116 [2]; read-out: GI50): 1.63 µM | CC50 (HCT-116 [2]; [19]): > 50 µM | TGI (HCT-116 [2]; read-out: TGI): > 50 µM | GI50 (HCT-116 [2]; read-out: pGI50 (converted)): 1.62 µM | CC50 (HCT-116 [2]; [20]): > 50.1 µM | TGI (HCT-116 [2]; read-out: pTGI (converted)): > 50.1 µM | growth at 0.005 µM (SK-MEL-5 [3]): 97% | growth at 0.005 µM (UACC-257): 99% | growth at 0.05 µM (CCRF-CEM [4]): 95% | Ratio IC50 (K562): 21.5 | growth at 0.005 µM (T47D): 97% | GI50 (SK-MEL-5 [5]; read-out: GI50): 6.93 µM | CC50 (SK-MEL-5 [5]; [19]): > 50 µM | TGI (SK-MEL-5 [5]; read-out: TGI): > 50 µM | GI50 (SK-MEL-5 [5]; read-out: pGI50 (converted)): 6.92 µM | CC50 (SK-MEL-5 [5]; [20]): > 50.1 µM | TGI (SK-MEL-5 [5]; read-out: pTGI (converted)): > 50.1 µM | GI50 (CAKI-1; read-out: GI50): > 50 µM | CC50 (CAKI-1; [19]): > 50 µM | TGI (CAKI-1; read-out: TGI): > 50 µM | GI50 (CAKI-1; read-out: pGI50 (converted)): > 50.1 µM | CC50 (CAKI-1; [20]): > 50.1 µM | TGI (CAKI-1; read-out: pTGI (converted)): > 50.1 µM | growth at 50 µM (MDA-MB-435): 17% | growth at 0.05 µM (NCI-H322M): 105% | GI50 ([6]; read-out: GI50): 8.93 µM | CC50 [6, 19]: > 50 µM | TGI ([6]; read-out: TGI): > 50 µM | GI50 ([6]; read-out: pGI50 (converted)): 8.91 µM | CC50 [6, 20]: > 50.1 µM | TGI ([6]; read-out: pTGI (converted)): > 50.1 µM | growth at 0.5 µM (ACHN): 95% | growth at 50 µM (OVCAR-3 [7]): 11% | growth at 0.005 µM (HOP-62 [8]): 95% | growth at 5 µM (HOP-92 [9]): 30% | growth at 50 µM (786-0): -10% | GI50 (BT-549; read-out: GI50): 0.757 µM | CC50 (BT-549; [19]): > 50 µM | TGI (BT-549; read-out: TGI): 4.24 µM | GI50 (BT-549; read-out: pGI50 (converted)): 0.759 µM | CC50 (BT-549; [20]): > 50.1 µM | TGI (BT-549; read-out: pTGI (converted)): 4.27 µM | growth at 0.5 µM (SF-268): 74% | growth at 50 µM (UO-31): 64% | growth at 0.5 µM (DU-145): 89% | GI50 (MOLT-4 [10]; read-out: GI50): 0.233 µM | CC50 (MOLT-4 [10]; [19]): > 50 µM | TGI (MOLT-4 [10]; read-out: TGI): > 50 µM | GI50 (MOLT-4 [10]; read-out: pGI50 (converted)): 0.234 µM | CC50 (MOLT-4 [10]; [20]): > 50.1 µM | TGI (MOLT-4 [10]; read-out: pTGI (converted)): > 50.1 µM | growth at 0.05 µM (MOLT-4 [11]): 105% | growth at 5 µM (NCI-H226): 52% | growth at 0.05 µM (RPMI-8226): 86% | GI50 (OVCAR-3 [12]; read-out: GI50): 8.92 µM | CC50 (OVCAR-3 [12]; [19]): > 50 µM | TGI (OVCAR-3 [12]; read-out: TGI): > 50 µM | GI50 (OVCAR-3 [12]; read-out: pGI50 (converted)): 8.91 µM | CC50 (OVCAR-3 [12]; [20]): > 50.1 µM | TGI (OVCAR-3 [12]; read-out: pTGI (converted)): > 50.1 µM | GI50 (HCC 2998; read-out: GI50): 9.47 µM | CC50 (HCC 2998; [19]): > 50 µM | TGI (HCC 2998; read-out: TGI): 38.3 µM | GI50 (HCC 2998; read-out: pGI50 (converted)): 9.55 µM | CC50 (HCC 2998; [20]): > 50.1 µM | TGI (HCC 2998; read-out: pTGI (converted)): 38 µM | growth at 0.05 µM (NCI-H522): 99% | growth at 50 µM (U-251): -10% | growth at 0.5 µM (MOLT-4 [13]): 23% | growth at 0.005 µM (HCT-116 [14]): 93% | GI50 (OVCAR-4; read-out: GI50): 10.5 µM | CC50 (OVCAR-4; [19]): > 50 µM | TGI (OVCAR-4; read-out: TGI): > 50 µM | GI50 (OVCAR-4; read-out: pGI50 (converted)): 10.5 µM | CC50 (OVCAR-4; [20]): > 50.1 µM | TGI (OVCAR-4; read-out: pTGI (converted)): > 50.1 µM | GI50 (HOP-62 [15]; read-out: GI50): 3.6 µM | CC50 (HOP-62 [15]; [19]): > 50 µM | TGI (HOP-62 [15]; read-out: TGI): 22.8 µM | GI50 (HOP-62 [15]; read-out: pGI50 (converted)): 3.63 µM | CC50 (HOP-62 [15]; [20]): > 50.1 µM | TGI (HOP-62 [15]; read-out: pTGI (converted)): 22.9 µM | growth at 50 µM (HOP-92 [16]): 14% | growth at 0.05 µM [17]: 103% | growth at 0.005 µM (UACC-62): 97% | growth at 0.5 µM (SK-MEL-5 [18]): 85% | GI50 (SF-295; read-out: GI50): 4.92 µM | CC50 (SF-295; [19]): > 50 µM | TGI (SF-295; read-out: TGI): > 50 µM | GI50 (SF-295; read-out: pGI50 (converted)): 4.9 µM | CC50 (SF-295; [20]): > 50.1 µM | TGI (SF-295; read-out: pTGI (converted)): > 50.1 µM
